Assay outcomes as filed in PubChem.
Compounds with a hit are over-represented: about 8.9% of the library has one in this group of screens.
HSV augment – increases HSV replication in cells | HSV replication augmentation in cells, fold increase | AID 1956 | maximum fold increase | 0.005% of 220,000 active; in the data active means maximum fold increase above about 1.5; tested in PC3 cells
MT stabilize HCS – microtubule stabilization, imaging screen. AID 2205. 0.83% of 200,000 active. % tubulin-high responders, % at 10 µM. HeLa tubulin immunostaining HCS, 24 h; share of cells brighter than vehicle mean+2SD;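 active means plate Z-score above 3 for both tubulin-high and condensed-nucleus cell shares, with cell loss under 80%, at 10 µM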;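 further: anti alpha tubulin signal scored within the nucleus-defined area of each cell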
Dynein cargo inh – dynein cargo transport inhibition; 3617.4 mouse cells, GR-EGFP nuclear translocation imaging; test concentration mostly 20 µM; stimulated with dexamethasone, 1 µM; active compounds read low; 0.47% of 220,000 active; AID 1381; z-score, hits read low;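 active means plate z-score of nuclear minus cytoplasmic receptor signal below a set negative limit, without overly bright fluorescence or cell loss, cut at about -3.5 in these data, passing the limit was not always enough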;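 further: z-score of nuclear minus cytoplasmic ring GR-EGFP intensity difference per well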
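Buffer or medium: tetracycline-free induction medium containing charcoal-stripped FBS / Reagent: dexamethasone agonist, 1.0 µM final, for 30 min / Technique: automated 10x imaging of fixed Hoechst-stained cells / Times: induction 48 h, compound 1 h, agonist 30 min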
Lmaj promast – Leishmania major promastigote growth inhibition; Leishmania major promastigotes, resazurin fluorescence viability; inhibition, % at 10 µM; 9% of 200,000 active; AID 1063; in the data active means inhibition above about 50%;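 further: promastigotes grown with compound for 44 hours at 28 °C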
bCat nuc transl – beta-catenin nuclear translocation modulation; HeLa beta-catenin nuclear translocation, immunofluorescence imaging; AID 1665; nuclear translocation activity, % at 5 µM; 0.3% of 190,000 active;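 active means nuclear translocation activity above 50% at 5 µM, with a well cell count of 50 or more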;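 further: per-cell ratio of nuclear to cytoplasmic median beta-catenin stain intensity; plate controls were DMSO negative control for no effect and GSK-3 inhibitor IX positive control for full effect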
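Technique: fluorescence imaging of beta-catenin antibody stain plus DAPI / Material: human HeLa cell line / Incubation: compound treatment 24 h, 37°C, 5% CO2 / Read-out basis: % activation of per-cell nuclear versus cytoplasmic median beta-catenin signal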
* marks the source's active call; other numbers are inactive results; i = inactive; . = no result given.

SMILES | HSV augment | MT stabilize HCS | Dynein cargo inh | Lmaj promast | bCat nuc transl
CCOc1ccc(C(=O)N2CCCC(c3nc(-c4cccs4)no3)C2)cc1 (centres undefined) | i | . | -0.11 | . | 0
O=C(Cn1c(=O)sc2ccccc21)Nc1ccc(S(=O)(=O)N2CCCCC2)cc1 | i | 6 | 0.19 | 33 | 0
S=C(NCCc1ccccc1)Nc1ccc(Cl)cc1 | i | 2 | -0.061 | 19 | 0
COc1ccc(OC)c(NC(=S)N2CCN(c3ccccn3)CC2)c1 | i | 2 | -0.59 | -4 | 2
CC1CN(Cc2ccccn2)CCC1=O (centres undefined) | i | 4 | -0.31 | 53* | 4
O=C1CC(c2ccccc2)CC2=C1C(c1ccccn1)Nc1ccccc1N2 (centres undefined) | i | 1 | 1.1 | 20 | -2
S=C(NCCc1ccccc1)Nc1ccccc1Cl | i | 2 | -0.25 | 68* | -2
CC(C)OC(=O)COc1ccc(-c2ccccc2)cc1 | i | 0 | 0.17 | -8 | .
Oc1ccc(Oc2ncc(Cl)cc2Cl)cc1 | i | 3 | 0.27 | -4 | -1
CC(/C=N/NC(=O)c1cc(-c2cccnc2)nc2c1c(C)nn2-c1ccccc1)=C\c1ccccc1 | i | 5 | 0.81 | 57* | -2
Cc1nn(-c2ccccc2)c(N)c1-c1ccccc1 | i | 2 | -0.45 | -7 | -2
O=C(N/N=C/c1cn(-c2ccccc2)nc1-c1ccc(F)cc1)c1ccc2c(c1)OCO2 | i | 16* | -0.39 | 15 | 1
COc1ccc(CNCCC(c2ccccc2)C2CCOC(C)(C)C2)cc1 (centres undefined) | i | 4 | 1.3 | 91* | -1
CCOCCCNc1ncnc2c1[nH]c1ccccc12 | i | 2 | -0.62 | 44 | .
Cc1cc(C)n(-c2nnc(NCc3ccc(Cl)cc3)nn2)n1 | i | 6 | -0.28 | 91* | -4
CCOc1cc(CNCc2ccccn2)cc(Cl)c1OC | i | 2 | -0.93 | 0 | -1
FC(F)(F)c1cc(-c2ccco2)nc(NCc2cccnc2)n1 | . | 6 | 0.15 | 7 | 61*
CSc1nsc(N/N=C/c2ccc3c(c2)OCO3)c1C#N | i | 2 | 0.66 | -7 | 0
O=C1COc2ccc(C(=O)CSc3nnc(Cc4cccs4)n3-c3ccccc3)cc2N1 | i | 2 | -0.15 | 10 | .
C/C=C(/C)C(=O)Nc1cccc(C2=NOC3(C2)C[C@@H](C(N)=O)N(C(=O)CC)C3)c1 (some centres undefined) | i | . | -0.2 | . | -1
COc1ccc(CCNC(=O)COC(=O)C23CC4CC(CC(C4)C2)C3)cc1 | i | 3 | 0.63 | 2 | -1
O=c1c2c(nc3cc(-c4ccc(Br)cc4)[nH]n13)CCCC2 | i | 1 | 0.047 | 67* | -1
CCOC(=O)c1ccc(NC(=S)N(CCCN2CCN(CC)CC2)Cc2ccco2)cc1 | i | 4 | -0.37 | 20 | -4
Cc1ccc(-c2csc3nc(SCC(N)=O)n(Cc4ccccc4)c(=O)c23)cc1 | i | 2 | 2.4 | 52* | -2
COc1ccc(C(=O)c2cc([N+](=O)[O-])ccc2N2CCCC2)cc1 | i | 20* | 0.089 | 5 | -4
SMILES | HSV augment | MT stabilize HCS | Dynein cargo inh | Lmaj promast | bCat nuc transl
O=C1CC(C(=O)NCc2ccccc2)C2(CCCC2)O1 (centres undefined) | i | 5 | -0.49 | -5 | -2
CN(C)S(=O)(=O)c1cccc(NC(=O)c2ccc(OC(F)(F)F)cc2)c1 | i | 2 | -1.1 | 57* | 1
CC(=O)c1ccc(OC(=O)CCN2c3ccccc3Sc3ccccc32)cc1 | i | 5 | -0.73 | 53* | -6
C=CCn1c(SCc2cc([N+](=O)[O-])cc3c2OCOC3)nc2cc(C(=O)O)ccc2c1=O | i | . | -0.25 | . | -3
COC(=O)[C@@]1(Cc2ccc(F)cc2)[C@H]2c3cc(C(=O)N4CCCC4)n(CCc4c[nH]c5ccc(OC)cc45)c3C[C@H]2CN1C(=O)c1ccccc1 | . | 4 | 0.92 | 79* | -2
Cc1ccc2cc(/C=N/Nc3nc4ccccc4[nH]3)c(Cl)nc2c1 | i | 2 | -0.58 | 12 | -1
CCOc1ccc(NC(=O)N(C2CCCCC2)C(C)c2cccnc2)cc1 (centres undefined) | i | 7 | 0.51 | 87* | .
COc1ccc(C2c3c(ncn(CCCO)c3=N)Oc3ccc4ccccc4c32)cc1OC (centres undefined) | i | . | 0.36 | . | 0
CC1(C)CC(CC(=O)Nc2ccc([N+](=O)[O-])cc2)C(=O)O1 (centres undefined) | i | 3 | 1.6 | 5 | -2
CCCCCOc1ccc(Cl)cc1CN1CCOCC1 | i | 1 | -0.97 | 80* | .
COc1ccc(NS(=O)(=O)c2ccc(S(=O)(=O)N3CCOCC3)cc2)cc1 | i | 2 | -1.4 | -4 | 0
OC(COc1ccc2c(c1)OCO2)CN1CCCC1 (centres undefined) | i | 3 | 0.79 | 2 | 1
COc1cccc(CC2(CO)CCN(CC3=CC[C@H]4C[C@@H]3C4(C)C)CC2)c1 | i | 1 | -0.45 | 88* | -1
CCOC(=O)c1cnn(Cc2cccc(Cl)c2)c1C | i | 3 | 0.16 | 5 | -1
COc1cc(NC(=O)C23CC4CC(C2)CC(n2cnc([N+](=O)[O-])n2)(C4)C3)cc(OC)c1 | i | 3 | -0.62 | 76* | 2
CCN(CC)CC(=O)c1ccc(-c2ccccc2)cc1 | i | 4 | 1.4 | 18 | 1
CN1C(=O)SC(Nc2cccc3ccccc23)C1=O (centres undefined) | i | 3 | -1.2 | 0 | 3
Cc1ccc(/C=N/N2CCCCC2)o1 | i | 4 | -1.1 | 4 | 0
COc1ccc(OC)c(C(c2nnnn2C2CCCC2)N2CCN(c3ccc(F)cc3)CC2)c1 (centres undefined) | i | 3 | -0.63 | 92* | -6
O=C(CSc1ncn[nH]1)Nc1nc(-c2ccccc2)cs1 | i | 4 | 0.17 | 93* | -2
c1ccc(N2CCN(c3ccccc3)C2c2cccnc2)cc1 | i | 2 | -0.33 | 92* | 3
CCc1ccc(C2CC(c3cccc(Cl)c3)n3nc(N)nc3N2)cc1 (centres undefined) | . | 3 | -0.86 | 54* | -2
CCCCC(=O)NC(c1cccs1)c1cc(Cl)c2cccnc2c1O (centres undefined) | i | 6 | -0.12 | 98* | 2
COc1ccc([C@H]2/C=C\CN(C(=O)CC(C)(C)C)[C@@H](C)C(=O)N2Cc2ccc(F)cc2)cc1 | i | . | . | . | .
O=C(CCCN1C(=O)/C(=C/c2ccccc2Cl)SC1=S)NNC(=O)c1ccncc1 | i | . | -0.15 | . | 1
SMILES | HSV augment | MT stabilize HCS | Dynein cargo inh | Lmaj promast | bCat nuc transl
COC(=O)C1=C(C)N(c2ccc(Cl)cc2)/C(=C/c2ccc(O)cc2)C1=O | i | 3 | -0.47 | 84* | 0
CN(C)S(=O)(=O)c1cccc(NC(=O)Cc2ccc(Cl)cc2)c1 | i | 3 | -0.28 | 67* | .
Cc1ccc(CN(Cc2cc3cccc(C)c3[nH]c2=O)C(=S)NCCCN(C)C)cc1 | i | 2 | -0.56 | 62* | 0
Cc1cccc(N2CCN(C(=O)CSc3ccsc3[N+](=O)[O-])CC2C)c1 (centres undefined) | i | 2 | -1.3 | 64* | .
COc1cc(C)ccc1OCCOc1c(Cl)cc(Cl)cc1Cl | i | 1 | -0.46 | -7 | 0
Cc1ccc2c(n1)sc1c(N)ncnc12 | i | 31 | 1.3 | -3 | 0
